Laboratory results taken from ChEMBL document CHEMBL1132359, “Thiazolothiazepine inhibitors of HIV-1 integrase” (J Med Chem, 1999).

Legend:
CCRF-CEM [1] = assay: The compound was tested for inhibitory activity against HIV-1; format: functional, cell-based; settings: Homo sapiens
[2] = target: T1, Human immunodeficiency virus type 1 integrase (Human immunodeficiency virus 1, UniProt Q7ZJM1); assay: Inhibition of the 3'-processing activity of HIV-1 integrase
Outline: (§1)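 Then 20 nM 5′-32P-labeled linear oligonucleotide substrate added and incubated a further 1 h. Products separated on denaturing 20% polyacrylamide/urea gel and quantified by phosphorimaging. IC50 read from a plot of percent inhibition versus concentration.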

[3] = target: T1, Human immunodeficiency virus type 1 integrase; assay: Inhibition of the 3'-end joining activity of HIV-1 integrase; outline: as §1
CCRF-CEM [4] = assay: Tested for cytotoxicity in CEM cells; format: functional; settings: Homo sapiens
CCRF-CEM [5] = assay: The compound was tested for inhibitory activity against HIV-1 infected CEM cells; format: functional, cell-based; settings: Homo sapiens
CCRF-CEM [6] = assay: The compound was tested for cytotoxicity against HIV-1 infected CEM cells; format: functional; settings: Homo sapiens

T1 sequence (Q7ZJM1 whole entry): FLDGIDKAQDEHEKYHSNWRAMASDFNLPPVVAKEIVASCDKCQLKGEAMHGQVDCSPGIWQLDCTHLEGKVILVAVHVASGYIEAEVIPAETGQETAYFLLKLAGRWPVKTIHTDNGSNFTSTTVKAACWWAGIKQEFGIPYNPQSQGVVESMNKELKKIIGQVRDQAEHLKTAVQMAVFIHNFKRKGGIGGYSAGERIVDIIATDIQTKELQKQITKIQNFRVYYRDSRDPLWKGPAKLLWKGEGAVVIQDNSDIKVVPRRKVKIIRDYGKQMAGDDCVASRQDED

Row | SMILES | EC50 (CCRF-CEM [1]) [µM] | IC50 [2] [µM] | IC50 [3] [µM] | CC50 (CCRF-CEM [4]) [µM] | EC50 (CCRF-CEM [5]) [µM] | CC50 (CCRF-CEM [6]) [µM]
1 | COc1cc2c(cc1OC)C(=O)N1CCCC1CS2 (stereo unspecified) | > 200 | > 1000 | > 1000 | > 200 |  | 
2 | COc1ccc2c(c1)C(=O)N1CSCC1C(=O)S2 (stereo unspecified) | > 200 | 155 | 155 | > 200 |  | 
3 | Cc1ccc2c(c1)C(=O)N1CCSC1C(=O)S2 (stereo unspecified) |  | 64 | 55 |  |  | 
4 | O=C1Sc2ccc(Cl)cc2C(=O)N2C[S+]([O-])CC12 (stereo unspecified) |  | 260 | 280 |  |  | 
5 | CC(=O)OC1Sc2ccccc2C(=O)N2CCCC12 (stereo unspecified) | > 200 | > 1000 | > 1000 | > 200 |  | 
6 | O=C1Sc2ccc(Cl)cc2C(=O)N2CSCC12 (stereo unspecified) | > 100 | 158 | 160 | > 100 |  | 
7 | O=C1Sc2ccccc2C(=O)N2CCSC12 (stereo unspecified) |  | 110 | 146 |  | 107 | > 200
8 | COC1Sc2ccccc2C(=O)N2CCCC12 (stereo unspecified) | > 200 | > 1000 | > 1000 | > 200 |  | 
9 | O=C1Sc2ccccc2C(=O)N2CCCCC12 (stereo unspecified) | > 200 | 406 | 343 | > 200 |  | 
10 | O=C1Sc2ccccc2Cn2cccc21 | 146 | 590 | 300 | > 200 |  | 
11 | O=C1c2ccccc2SC(O)C2CCCN12 (stereo unspecified) | > 200 | > 1000 | > 1000 | > 200 |  | 
12 | COc1cc2c(cc1OC)C(=O)N1CCCC1C(=O)S2 (stereo unspecified) | > 200 | > 1000 | > 1000 | > 200 |  | 
13 | O=C1Sc2ccccc2C(=O)N2COCC12 (stereo unspecified) |  | > 333 | > 333 |  |  | 
14 | CN1CCN(Cc2ccc3n2Cc2ccccc2SC3c2ccccc2)CC1 (stereo unspecified) |  | > 1000 | > 1000 |  |  | 
15 | COc1cc2c(cc1OC)C(=O)N1CSCC1C(=O)S2 (stereo unspecified) | > 50 | 670 | 333 | > 50 |  | 
16 | O=C1Sc2ccc(Cl)cc2C(=O)N2CCSC12 (stereo unspecified) | > 50 | 151 | 120 | > 50 |  | 

Row | SMILES | EC50 (CCRF-CEM [1]) [µM] | IC50 [2] [µM] | IC50 [3] [µM] | CC50 (CCRF-CEM [4]) [µM] | EC50 (CCRF-CEM [5]) [µM] | CC50 (CCRF-CEM [6]) [µM]
17 | O=C1Sc2ccccc2C(=O)N2CSCC12 (stereo unspecified) | > 200 | 208 | 227 | > 200 |  | 
18 | O=C1Sc2ccc(Br)cc2C(=O)N2CCSC12 (stereo unspecified) |  | 58 | 48 |  |  | 
19 | O=C1Sc2ccccc2C(=O)N2C[S+]([O-])CC12 (stereo unspecified) |  | 200 | 215 |  |  | 
20 | O=C1c2ccccc2SC(O)(c2ccccc2)C2CCCN12 (stereo unspecified) |  | > 1000 | > 1000 |  |  | 
21 | O=C1Sc2cc3ccccc3cc2C(=O)N2CSCC12 (stereo unspecified) | 280 | 92 | 100 | > 316 |  | 
22 | Cc1ccc2c(c1)C(=O)N1CSCC1C(=O)S2 (stereo unspecified) |  | 52 | 63 | 35 |  | 
23 | O=C1Sc2cc([N+](=O)[O-])ccc2C(=O)N2CSCC12 (stereo unspecified) | > 50 | 90 | 100 | > 50 |  | 
24 | CN(C)Cc1ccc2n1Cc1ccccc1SC2c1ccc(F)cc1 (stereo unspecified) |  | > 1000 | > 1000 |  |  | 
25 | O=C1c2ccccc2SCC2CSC(c3ccccc3)N12 (stereo unspecified) |  | 372 | 376 |  |  | 
26 | CCOC(=O)C1Sc2ccccc2Cn2cccc21 (stereo unspecified) |  | > 1000 | > 1000 |  |  | 
27 | CN1CCN(C2Sc3ccccc3C(=O)N3CCCC23)CC1 (stereo unspecified) | > 125 | > 1000 | > 1000 | > 125 |  | 
28 | O=C1Sc2cc3ccccc3cc2C(=O)N2CCSC12 (stereo unspecified) | 60 | 40 | 47 | > 316 |  | 
29 | O=C1Sc2ccc(Br)cc2C(=O)N2CSCC12 (stereo unspecified) | > 200 | 87 | 74 | > 200 |  | 
30 | COc1ccc2c(c1)C(=O)N1C[S+]([O-])CC1C(=O)S2 (stereo unspecified) |  | 84.5 | 142 |  |  | 
31 | Cc1ccc2c(c1)C(=O)N1CC[S+]([O-])C1C(=O)S2 (stereo unspecified) | > 100 | 590 | 590 | > 100 |  | 
